RGS4 inh = RGS4 inhibitors, primary screen, cell-based, HEK293 M3R inducible RGS4, calcium flux; Regulator of G-protein signaling 4 (Homo sapiens), P49798; B-score at 10 µM; AID 463165, 2010; 0.45% of 310,000 active; Fluo-4 calcium flux; hits give high values; triggered by carbachol at its EC20;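 active = B-score, a plate-corrected calcium signal, over three deviations above library mean, with baseline fluorescence within five deviations of library mean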;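 also: RGS4 expression induced by doxycycline in cells with stable M3 receptor; B-score is computed from the integrated fluorescence ratio over baseline after carbachol; higher B-score means a larger calcium signal and so more RGS4 inhibition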
Target sequence (P49798 whole entry, looked up): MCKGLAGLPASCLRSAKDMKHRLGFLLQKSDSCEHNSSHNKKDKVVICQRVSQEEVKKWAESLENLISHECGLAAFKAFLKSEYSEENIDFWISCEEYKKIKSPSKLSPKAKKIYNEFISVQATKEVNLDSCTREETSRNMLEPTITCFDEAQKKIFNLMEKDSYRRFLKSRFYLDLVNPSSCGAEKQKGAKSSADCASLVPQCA
MrgX1 allo act = positive allosteric modulators of MrgX1, primary screen, HEK293 cells, Fluo-4 calcium flux; Mas-related G-protein coupled receptor member X1 (Homo sapiens), Q96LB2; FDSS; hits give high values; B-score at 10 µM; 0.63% of 310,000 active;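 active = plate-corrected calcium response at least 3 library SD above typical, normal starting fluorescence, not activating the receptor alone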;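 also: compound read alongside a low EC10 to EC30 dose of BAM8-22 agonist; peak minus trough fluorescence over baseline measured at the second addition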
Target sequence (Q96LB2 whole entry, looked up): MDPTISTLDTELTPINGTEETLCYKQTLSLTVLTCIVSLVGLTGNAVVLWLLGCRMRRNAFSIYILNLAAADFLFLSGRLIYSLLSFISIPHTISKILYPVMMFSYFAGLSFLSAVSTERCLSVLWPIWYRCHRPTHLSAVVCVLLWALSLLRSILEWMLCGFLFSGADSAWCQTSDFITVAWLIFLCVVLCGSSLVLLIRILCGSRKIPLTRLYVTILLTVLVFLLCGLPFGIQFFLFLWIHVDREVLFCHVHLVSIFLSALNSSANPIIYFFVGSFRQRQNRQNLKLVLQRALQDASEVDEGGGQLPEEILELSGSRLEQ
MrgX1 ag = agonists of human MrgX1 receptor, primary screen, HEK293 cells, Fluo-4 calcium flux. Fluo-4 calcium fluorescence, agonist mode; hits give high values. B-score at 10 µM. 0.44% of 310,000 active. AID 588627, 2011;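 active = calcium response B-score plate-corrected fluorescence ratio at least 3 library SD, with starting fluorescence B-score inside 5 SD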
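times = overnight plating, then 30 min 37 °C plus 30 min room-temperature dye loading | assay system = stable human MrgX1 HEK293 cell line | input = fifteen thousand cells per well | signal = kinetic calcium dye fluorescence, Fluo-4 NW | dosing = compound delivered in addition one of three | read-out = B-scored fluorescence response ratio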
RGS4 act = RGS4 potentiators or activators, primary screen, cell-based, HEK293 M3R inducible RGS4, calcium flux. AID 463111, 2010. carbachol calcium flux Fluo4; hits give low values. B-score at 10 µM. 0.92% of 310,000 active;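 active = B-score of the integrated calcium signal more than 4 SD below the library mean, with starting fluorescence not abnormally high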;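 also: negative B-score means reduced calcium response which marks RGS4 activation or potentiation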
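System – HEK293 FlpIn-TREx cells, stable M3R, doxycycline-inducible RGS4 · Reagent – ECmax carbachol challenge · Times – compound preincubation 20 min at room temperature before agonist · Technique – Fluo4 fluorescence kinetic imaging of calcium · Measure – B score of integrated Fluo4 ratio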
MrgX1 antag = antagonists of human MrgX1 receptor, primary screen, HEK293 cells, Fluo-4 calcium flux. Mas-related G-protein coupled receptor member X1 (Homo sapiens), Q96LB2. BAM8-22 antagonism; hits give low values. B-score at 10 µM. 1.3% of 310,000 active. AID 588676, 2011;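 active = calcium-response B-score plate-corrected more than 3 library SD below zero, starting fluorescence within 5 deviations, no agonist response on first addition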;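 also: peak minus trough fluorescence over baseline after final BAM8-22 challenge near maximal dose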
MrgX1 antag conf = MrgX1 receptor antagonists, duplicate retest, confirmation, HEK293 cells, Fluo-4 calcium flux | remaining BAM8-22 calcium response % of control (hits give low values), % at 10 µM | AID 602420, 2012 | 19% of 2,300 active | shares compounds with MrgX1 antag | BAM8-22 calcium flux; hits give low values;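 active = remaining agonist calcium response no higher than 100% minus 3 SD of agonist-only control wells, with starting fluorescence near control levels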;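 also: agonist BAM8-22 given at a near maximal EC90 to ECmax level; peak minus minimum fluorescence divided by baseline after agonist addition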
HEK293 Ca flux = nonspecific calcium signal in parental HEK293, confirmation, counter-screen for MrgX1 antagonist project, parental HEK293 cells, Fluo-4 calcium flux; shares compounds with MrgX1 antag; Fluo-4 calcium fluorescence, FDSS; fluorescence ratio F(max-min)/F0 at 10 µM; 2% of 4,000 active; AID 624111, 2012;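 active = duplicate-averaged calcium fluorescence ratio at least three times the standard deviation of buffer wells, a nonspecific response in parental cells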
HEK293 Ca counter = calcium response in parental HEK293 cells, primary screen, counter-screen for MrgX1 allosteric activator project, cell-based, Fluo-4 calcium flux, duplicate; shares compounds with MrgX1 antag; Fluo-4 fluorescence ratio; hits give high values; fluorescence ratio F(max-min)/F0 at 10 µM; 0.4% of 4,000 active; AID 624114, 2012;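 active = calcium fluorescence ratio, averaged over duplicates, at least 3 SD of the buffer-well ratio, meaning a nonspecific response in receptor-free cells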;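 also: untransfected parental HEK293 lacking MrgX1 used as counterscreen for MrgX1 allosteric activators; fluorescence change taken during the second addition on a kinetic imager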
HEK293 Ca cntr2 = calcium response in parental HEK293 cells, primary screen, counter-screen for MrgX1 agonist project, cell-based, Fluo-4 calcium flux, duplicate, agonist mode. Fluo-4 calcium fluorescence (FDSS); hits give high values. shares compounds with MrgX1 antag. 8.7% of 4,000 active. fluorescence ratio F(max-min)/F0 at 10 µM;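 active = calcium fluorescence ratio at least three times the spread of buffer wells, meaning a non-specific response in parental cells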
Numbers without * were called inactive; i = inactive; nt = no result shown. Compounds with a hit are over-represented: about 3.5% of the library has one in this group of screens.

SMILES	RGS4 inh	MrgX1 allo act	MrgX1 ag	RGS4 act	MrgX1 antag	MrgX1 antag conf	HEK293 Ca flux	HEK293 Ca counter	HEK293 Ca cntr2
CC(C)C(NC(=O)c1ccccc1F)C(=O)Nc1nccs1 (stereo not given)	i	i	i	i	i	nt	nt	nt	nt
CC(OC(=O)c1nc(-c2ccccc2)n(-c2ccccc2)n1)C(=O)Nc1cc(Cl)cc(Cl)c1 (stereo not given)	i	i	i	i	i	nt	nt	nt	nt
COc1ccc(C(=O)COC(=O)Cc2n[nH]c(=O)c3ccccc23)c(OC)c1	i	i	i	i	-8.2*	i	i	i	i
CCOC(=O)Nc1ccc2c(c1)N(C(=O)N(C)C)c1ccccc1CC2	i	i	i	i	i	nt	nt	nt	nt
NS(=O)(=O)c1ccc(NC(=O)CSc2cn[nH]n2)cc1	i	i	i	i	i	nt	nt	nt	nt
Cc1ccc(CNCC(=O)Nc2ccc(N3CCOCC3)cc2)cc1	i	i	i	i	i	nt	nt	nt	nt
CN(C)c1nc(SCc2ccccc2)nc(N2CCOCC2)n1	i	i	i	i	-6.4*	i	i	i	i
C[C@H]1CN=C(Nc2ccccc2)N1CCCC1CCCCC1	i	i	i	i	-6.1*	i	i	i	i
CN1CCCN(Cc2ccccc2Br)CC1	i	i	i	i	i	nt	nt	nt	nt
CCCOc1ccc(Br)cc1CSC(=N)N	i	i	i	i	-4.6*	i	i	i	i
COc1ccccc1Nc1ncccc1C(=O)O	i	i	i	i	-8.5*	77%*	i	i	i
COc1ccc(CN2CN=C(Nc3nc4ccccc4s3)NC2)cc1	i	i	i	i	-7.5*	57%*	i	i	i
Cc1ccc(-c2[nH]c3ccccc3c2SCCN)cc1	i	i	i	i	i	nt	nt	nt	nt
O=[N+]([O-])c1ccc(-n2nncc2-c2ccccc2)cc1	i	i	i	i	i	nt	nt	nt	nt
CSc1nc(SCC(=O)O)c2sc3nc(-c4ccccc4)c4c(c3c2n1)CCC4	i	nt	nt	i	nt	nt	nt	nt	nt
CN(C)C1=NC[C@H](Cc2ccccc2)N1CCCC1CCCC1	nt	i	i	nt	-5.6*	i	i	i	i
Cn1cccc1-c1nc2ccccc2n1Cc1ccccc1	i	i	i	i	-4.9*	i	i	i	i
O=C(c1cc(-c2ccc(Cl)cc2Cl)on1)N1CCCCCC1	i	i	i	i	-5.3*	i	i	i	i
O=C(COc1ccc(Br)cc1)Nc1ccc(C(=O)Nc2ccccc2C(=O)O)cc1	i	i	i	i	-7.1*	i	i	i	i
Nc1ccc2c3c(cccc13)CC2	i	i	i	i	-7.5*	85%*	i	i	i
Cc1ccccc1Cn1nnc(-c2ccc(F)cc2)n1	i	i	i	i	i	nt	nt	nt	nt
O=C(Cn1nnc(-c2ccccc2)n1)Nc1cccc(S(=O)(=O)N2CCOCC2)c1	i	i	i	i	-4.8*	70%*	i	i	i
Cc1ccc(NC(=O)c2ccccc2Br)cc1S(=O)(=O)N(C)C	i	i	i	i	i	nt	nt	nt	nt
CC(=O)c1cccc(NC(=O)C2CC(=O)N(CCc3ccccc3)C2)c1 (stereo not given)	i	i	i	i	-5.2*	i	i	i	i
Cc1cccc2cc3cccc(C)c3nc12	i	i	i	i	i	nt	nt	nt	nt
SMILES	RGS4 inh	MrgX1 allo act	MrgX1 ag	RGS4 act	MrgX1 antag	MrgX1 antag conf	HEK293 Ca flux	HEK293 Ca counter	HEK293 Ca cntr2
CSc1ccccc1OCc1cc(C(=O)N2CCCC(C)C2)no1 (stereo not given)	i	i	i	i	-5.7*	i	i	i	i
COc1cc(C2CC(c3ccccc3)=NN2c2ccccc2)ccc1OCC(=O)O (stereo not given)	i	i	i	i	i	nt	nt	nt	nt
CCc1cccc(CC)c1NC(=O)CSc1nc2ccc(N3C(=O)C4C5C=CC(C5)C4C3=O)cc2s1 (stereo not given)	i	i	i	i	-8.2*	i	i	i	i
Nc1ncncc1-c1ccc([N+](=O)[O-])cc1	i	i	i	i	i	nt	nt	nt	nt
COc1ccc(CC(=O)N(C)C2CCCCC2)cc1S(=O)(=O)N1CCOCC1	i	i	i	i	-4.6*	i	i	i	i
CC1CCCCC1NC(=S)NC(=O)c1sc2ccccc2c1Cl (stereo not given)	i	i	i	i	i	nt	nt	nt	nt
COc1ccc(/C=C2/C(=N)N3N=C(CC(=O)N4CCCC4)SC3=NC2=O)cc1OC	i	i	i	i	i	nt	nt	nt	nt
CCOc1ccccc1N1CCN(C(=O)c2ccncc2)CC1	i	i	i	i	i	nt	nt	nt	nt
COc1ccc(-c2csc(NC(=O)Cc3ccccc3F)n2)cc1OC	i	i	i	i	-6.1*	78%*	i	i	i
CC(C)C(OC(=O)c1cc2sccc2n1C)C(=O)NCC1CCCO1 (stereo not given)	i	i	i	i	i	nt	nt	nt	nt
CC1(c2ccc(OC(F)F)cc2)NC(=O)N(CC(=O)Nc2ccc(S(N)(=O)=O)cc2)C1=O (stereo not given)	i	i	i	i	-6.9*	i	i	i	i
COc1ccc(Br)cc1S(=O)(=O)NCCCN1CCOCC1	i	i	i	i	i	nt	nt	nt	nt
